Source: PubChem
M1 ag: M1 muscarinic receptor agonism; CHO-M1 cells, Fluo-4 calcium fluorescence, agonist mode; hits give high values; B-score at 10 µM; 3% of 64,000 active;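 active = fluorescence rise, raw or as B-score row- and column-corrected plate score, outside the 99.7% band of its plate's samples, either direction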
HEK293 NFkB inh: lowers PMA/ionomycin-induced NF-kB signal in HEK293 cells. AID 465. 0.21% of 62,000 active. HEK-293 NF-kB luciferase reporter, luminescence. inhibition, % at 3 µM;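 active = inhibition above the mean of all tested compounds plus 3 SD, cut at about 40% in these data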;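 also: 0% = stimulated DMSO wells and 100% = 10 µM reference inhibitor 5653914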
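Reagent: PMA plus ionomycin mix as NF-kB-activating stimulus. Assay system: NF-kB luciferase reporter HEK-293 cells. Technique: luminescence from luciferase substrate reagent. Incubation: 1 h compound pre-incubation, 16 h PMA/ionomycin at 37 °C. Benchmarks: DMSO only as uninhibited control, 10 µM reference inhibitor as full inhibition. Repeats: tested once.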
DAT uptake mod: human DAT dopamine uptake with cocaine, either direction. Q01959. LLC-PK1 hDAT cells, [14C]-dopamine uptake with cocaine IC80; actives deviate in either direction. B-score at 10 µM. 1.3% of 110,000 active. AID 449768;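 active = Z score or B-score, a plate-position-corrected score, falls beyond the plate's 99.7% confidence bounds, in either direction; inactive = both scores lie inside the 99.7% bounds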;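 also: scored against the spread of the other compound wells on the same plate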
Target sequence (Q01959 whole entry, looked up): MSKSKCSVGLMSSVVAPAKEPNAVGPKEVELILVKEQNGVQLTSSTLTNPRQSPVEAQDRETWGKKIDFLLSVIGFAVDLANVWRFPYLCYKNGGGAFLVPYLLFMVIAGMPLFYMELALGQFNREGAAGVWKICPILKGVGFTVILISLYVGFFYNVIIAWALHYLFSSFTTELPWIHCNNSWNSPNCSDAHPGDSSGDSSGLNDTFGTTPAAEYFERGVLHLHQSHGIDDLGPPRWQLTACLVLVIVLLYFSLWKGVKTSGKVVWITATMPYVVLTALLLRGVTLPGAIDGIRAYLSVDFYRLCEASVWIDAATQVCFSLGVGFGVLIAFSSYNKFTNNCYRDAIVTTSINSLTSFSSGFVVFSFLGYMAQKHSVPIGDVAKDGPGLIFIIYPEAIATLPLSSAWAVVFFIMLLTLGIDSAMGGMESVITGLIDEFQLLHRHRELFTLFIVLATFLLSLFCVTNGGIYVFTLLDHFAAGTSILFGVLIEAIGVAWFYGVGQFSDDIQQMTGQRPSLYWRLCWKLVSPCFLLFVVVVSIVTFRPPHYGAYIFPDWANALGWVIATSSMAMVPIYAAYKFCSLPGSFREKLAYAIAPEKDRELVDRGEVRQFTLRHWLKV
D1 allo mod: D1 dopamine receptor (human) allosteric modulation | B-score at 10 µM | 5.9% of 58,000 active | P21728 | AID 641 | HEK293 D1, CRE-luciferase, dopamine EC30 potentiation; actives deviate in either direction;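 active = luminescence count or its row- and column-corrected plate score outside the 99.7% band of the plate's sample wells, on either side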
Jurkat tox 60K: cytotoxicity toward Jurkat cells; Jurkat E6.1 viability, ATP luminescence, 48 h; inhibition, % at 4 µM; 1.2% of 56,000 active; AID 463;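 active = inhibition above the mean inhibition of all tested compounds plus 3 SD, cut at about 28% in these data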
M1 antagonist: blocks the rat M1 muscarinic receptor response to acetylcholine; P08482; CHO-M1 cells, Fluo-4 calcium, ACh EC80 antagonist mode; hits give low values; B-score at 10 µM; 3.4% of 64,000 active;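 active = calcium fluorescence response, raw or row-and-column corrected B-score, differing from the plate sample mean either way at a set confidence level, mostly lower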
The depositor's hits bear a star; nt = no result given. In the library only some 7.6% were active in any assay of this set; here they are far more common.

SMILES	M1 ag	HEK293 NFkB inh	DAT uptake mod	D1 allo mod	Jurkat tox 60K	M1 antagonist
O=C(CCN1C(=O)c2ccccc2C1=O)Nc1ccc(S(=O)(=O)N2CCOCC2)cc1	-1.83	4.1	0.423	-0.0643	-0.9	-0.207
COC(=O)Nc1ccc(S(=O)(=O)N2CCCc3ccccc32)cc1	0.479	33.0	0.117	-0.556	88.5*	-0.359
Cc1sc2nc(-c3cccs3)nc(N3CCCN(C)CC3)c2c1C	-0.00843	13.2	nt	-0.634	-0.2	-2.21*
CCOC(=O)c1ccc(NC(=O)C2CCN(S(=O)(=O)CC)CC2)cc1	0.196	7.4	-7.35*	-2.28	0.1	0.0876
Cc1ccc(N2CC3=C(C2=O)C(c2ccccc2)NC(=O)N3C)cc1 (stereo not drawn)	nt	nt	-1.51*	nt	nt	nt
CCn1c(CNC(=O)c2ccco2)nnc1SCC(=O)Nc1cc(C)c(C)cc1Br	nt	nt	-0.052	nt	nt	nt
CS(=O)(=O)N(CC(=O)NCC1CCCO1)c1cc(Cl)ccc1Cl (stereo not drawn)	0.0084	3.5	-0.496	0.0033	3.7	-0.1
N#Cc1c(N)sc(=S)c2c1CCCC2	-0.463	21.3	1.1	nt	5.8	-0.0262
COc1cc(C(=O)N2CCN(c3ncnc4sc(C)c(C)c34)CC2)cc(OC)c1OC	-1.1	25.8	-0.211	-0.48	76.2*	-0.437
O=C1N2CCSC2=NC1(NS(=O)(=O)c1ccccc1)C(F)(F)F (stereo not drawn)	0.666	4.2	0.0344	0.365	-0.3	0.505
Cc1cccnc1NC(=O)Nc1ccc(F)cc1	-0.972	-5.0	0.0929	-2.45*	4.6	-0.336
Cc1ccnc(NC(=O)CCCOc2cc(=O)n(C)c3ccccc23)c1	-0.2	6.8	0.796	-3.3*	88.8*	-0.666
O=c1ccc(-c2ccccc2)n[nH]1	nt	nt	-0.00987	nt	nt	nt
CCOC(=O)N1CCN(S(=O)(=O)c2cc(Cl)ccc2Cl)CC1	-0.741	8.0	-0.926	0.237	nt	0.95*
O=C(c1ccccn1)N(Cc1cc2ccccc2[nH]c1=O)C1CCCCC1	1.94	-7.7	2.9*	0.271	-4.6	-0.279
Cc1ccccc1OCc1nnc(SCC(=O)N2CCc3ccccc32)n1C	nt	nt	-8.59*	nt	nt	nt
CC1(C)CC2CC(C)(CN2C(=O)COc2cccc3ccccc23)C1 (stereo not drawn)	nt	nt	-0.262	nt	nt	nt
CCOC(=O)CCn1nnc(N)n1	0.395	6.8	-0.0657	-4.17*	-3.2	-0.329
CC1(C)CC(O)(CCNCc2ccc3c(c2)OCO3)CCO1 (stereo not drawn)	0.413	15.9	-0.0951	0.747	nt	0.0675
COc1ccc(C2(O)CCN(C(=O)Cc3cccnc3)CC2)cc1	0.131	9.8	-0.758	-0.473	nt	0.164
CCn1cc(C(=O)N2CCN(c3ccccn3)CC2)c2cc(OC)c(OC)cc2c1=O	0.128	7.1	-8.71*	0.391	nt	0.367
COc1cccc(-c2cn3nc(C)c(C)nc3n2)c1	-0.907	-40.3	0.977	-1.9	4.8	-0.78
CCOc1cc(N2CCOCC2)c(OCC)cc1NC(=O)Cc1ccc(OC)c(OC)c1	-0.307	13.6	nt	2.21	13.4	1.08
CN(C)C(=O)c1cc(S(=O)(=O)N(C)C)c(Cl)cc1N1CCCC1	0.486	3.3	-0.303	-0.203	0.3	0.567
N#Cc1nc(COc2ccc(F)cc2)oc1N1CCN(Cc2ccccc2)CC1	0.0187	22.3	nt	-2.43	1.8	0.114
SMILES	M1 ag	HEK293 NFkB inh	DAT uptake mod	D1 allo mod	Jurkat tox 60K	M1 antagonist
C=CCN1C=CC(=C/C=C(/C#N)C(=O)OCC)C=C1	nt	nt	-2.6*	nt	nt	nt
Clc1cccc(-c2ccc(/C=N/n3cnnc3)o2)c1	-0.59	14.0	-0.0213	-5.09*	-5.5	0.00134
N#Cc1nc(-c2cccs2)oc1NCc1ccccc1	-0.518	nt	1.18	nt	nt	0.151
Clc1ccc(-c2nc3ccccc3n2OCc2ccccc2)cc1	nt	nt	-0.166	nt	nt	nt
N#Cc1nc(COc2cccc(Cl)c2)oc1N1CCN(c2ccccc2)CC1	-0.902	9.1	0.532	0.416	7.2	-0.657
CCOc1ccc(OCc2cccc(C(=O)O)c2)cc1	-0.0716	96.8*	-0.325	-4.51*	11.5	-0.12
CC1CCN(C(=O)c2ccc(CSc3nc4ccncc4n3Cc3ccc(F)cc3)cc2)CC1	nt	nt	3.51*	nt	nt	nt
Cc1ccccc1Nc1nc(-c2sc(NC(=O)c3ccccc3)nc2C)cs1	nt	nt	2.53*	nt	nt	nt
CCOC(=O)N1CCc2c(sc(NC(=O)c3ccc(Cl)s3)c2C(N)=O)C1	5.26*	12.7	1.48	0.247	12.7	-0.042
O=C(COc1ccc(Cl)cc1Cl)N(Cc1ccco1)C1CCS(=O)(=O)C1 (stereo not drawn)	-0.257	13.3	2.94*	0.242	4.8	-1.7
CC(C)CC(=O)Nc1ccc2c(c1)oc1ccccc12	nt	nt	0.375	nt	nt	nt
COC(=O)c1sc2ccccc2c1N	0.061	2.8	-0.127	2.85	1.4	-0.21
